Laboratory results reported in the M2OR odorant receptor database.

Columns and labels:
Details in all cases: stereoisomer not certain
[1] = target: T1, UniProt Q8VFP5
T1 sequence (whole entry): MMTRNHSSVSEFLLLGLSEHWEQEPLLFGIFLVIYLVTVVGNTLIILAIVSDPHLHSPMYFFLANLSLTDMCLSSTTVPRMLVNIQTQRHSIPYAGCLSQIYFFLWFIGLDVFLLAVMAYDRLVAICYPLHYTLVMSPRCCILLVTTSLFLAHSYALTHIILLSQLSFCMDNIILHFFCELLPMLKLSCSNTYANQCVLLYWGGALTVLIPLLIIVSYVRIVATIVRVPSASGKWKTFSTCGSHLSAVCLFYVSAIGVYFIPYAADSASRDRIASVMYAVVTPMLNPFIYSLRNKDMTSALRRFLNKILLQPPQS
Outline: (§1)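 Each receptor–molecule pair is labelled responsive or non-responsive (inactive) according to whether the original authors judged the measured signal statistically different from baseline. The data were taken from the main text and supplementary material of published papers and checked for typos and inconsistencies. Assay methods differed by source, with transient luciferase assays in mammalian cell lines being common.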

[2] = target: T2, UniProt Q8VFZ6
T2 sequence (whole entry): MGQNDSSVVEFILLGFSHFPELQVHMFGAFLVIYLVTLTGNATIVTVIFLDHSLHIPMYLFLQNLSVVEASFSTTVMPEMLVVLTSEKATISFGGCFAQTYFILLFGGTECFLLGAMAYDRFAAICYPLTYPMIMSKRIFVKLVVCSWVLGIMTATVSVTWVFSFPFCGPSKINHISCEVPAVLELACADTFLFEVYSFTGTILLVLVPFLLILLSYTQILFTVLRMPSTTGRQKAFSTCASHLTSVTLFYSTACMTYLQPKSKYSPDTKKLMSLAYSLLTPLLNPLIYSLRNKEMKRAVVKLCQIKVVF
Outline: as §1

[3] = target: T3, UniProt Q8VG01
T3 sequence (whole entry): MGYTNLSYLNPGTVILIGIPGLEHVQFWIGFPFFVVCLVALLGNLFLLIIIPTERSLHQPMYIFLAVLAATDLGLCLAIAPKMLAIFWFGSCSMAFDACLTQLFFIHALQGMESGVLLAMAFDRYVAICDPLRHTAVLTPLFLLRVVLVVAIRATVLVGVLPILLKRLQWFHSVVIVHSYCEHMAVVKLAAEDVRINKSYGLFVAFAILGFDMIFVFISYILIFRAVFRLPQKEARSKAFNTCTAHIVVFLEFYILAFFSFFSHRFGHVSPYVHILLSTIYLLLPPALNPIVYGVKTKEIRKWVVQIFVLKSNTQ
Outline: as §1

[4] = target: T4, UniProt Q8VG22
T4 sequence (whole entry): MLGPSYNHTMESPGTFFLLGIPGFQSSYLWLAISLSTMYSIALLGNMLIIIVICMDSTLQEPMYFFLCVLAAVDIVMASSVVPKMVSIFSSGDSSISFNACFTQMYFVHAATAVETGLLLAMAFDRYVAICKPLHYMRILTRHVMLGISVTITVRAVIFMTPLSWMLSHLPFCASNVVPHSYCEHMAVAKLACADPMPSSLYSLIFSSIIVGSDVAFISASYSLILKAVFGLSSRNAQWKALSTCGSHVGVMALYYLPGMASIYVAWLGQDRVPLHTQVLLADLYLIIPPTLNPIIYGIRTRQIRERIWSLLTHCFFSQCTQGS
Outline: as §1

[5] = target: T5, UniProt Q8VG27
T5 sequence (whole entry): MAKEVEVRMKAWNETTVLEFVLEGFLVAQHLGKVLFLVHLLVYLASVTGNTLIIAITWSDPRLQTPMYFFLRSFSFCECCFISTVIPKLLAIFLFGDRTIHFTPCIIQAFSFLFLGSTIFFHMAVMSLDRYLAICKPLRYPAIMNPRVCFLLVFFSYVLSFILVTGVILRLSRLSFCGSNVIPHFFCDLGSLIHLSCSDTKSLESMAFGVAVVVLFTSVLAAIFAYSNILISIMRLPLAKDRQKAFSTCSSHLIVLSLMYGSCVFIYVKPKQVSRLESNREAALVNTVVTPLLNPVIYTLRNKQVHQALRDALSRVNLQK
Outline: as §1

[6] = target: T6, UniProt Q8VG49
T6 sequence (whole entry): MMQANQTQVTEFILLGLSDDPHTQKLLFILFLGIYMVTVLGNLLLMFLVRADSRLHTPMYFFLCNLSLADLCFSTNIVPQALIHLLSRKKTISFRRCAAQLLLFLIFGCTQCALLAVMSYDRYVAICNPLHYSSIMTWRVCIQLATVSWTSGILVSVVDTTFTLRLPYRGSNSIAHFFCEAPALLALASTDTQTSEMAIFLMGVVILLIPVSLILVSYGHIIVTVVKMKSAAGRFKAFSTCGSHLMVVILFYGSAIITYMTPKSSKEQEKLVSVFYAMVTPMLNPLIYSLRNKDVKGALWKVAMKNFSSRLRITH
Outline: as §1

[7] = target: T7, UniProt Q8VG53
T7 sequence (whole entry): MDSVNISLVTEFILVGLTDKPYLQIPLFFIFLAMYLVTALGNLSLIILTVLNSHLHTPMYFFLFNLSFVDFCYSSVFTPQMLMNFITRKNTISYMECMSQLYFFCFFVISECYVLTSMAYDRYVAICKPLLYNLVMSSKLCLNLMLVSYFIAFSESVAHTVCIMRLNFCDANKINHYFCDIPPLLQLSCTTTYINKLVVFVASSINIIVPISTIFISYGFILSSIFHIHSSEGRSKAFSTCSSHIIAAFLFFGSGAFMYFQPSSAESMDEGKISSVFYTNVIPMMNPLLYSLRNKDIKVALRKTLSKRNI
Outline: as §1

[8] = target: T8, UniProt Q8VG64
T8 sequence (whole entry): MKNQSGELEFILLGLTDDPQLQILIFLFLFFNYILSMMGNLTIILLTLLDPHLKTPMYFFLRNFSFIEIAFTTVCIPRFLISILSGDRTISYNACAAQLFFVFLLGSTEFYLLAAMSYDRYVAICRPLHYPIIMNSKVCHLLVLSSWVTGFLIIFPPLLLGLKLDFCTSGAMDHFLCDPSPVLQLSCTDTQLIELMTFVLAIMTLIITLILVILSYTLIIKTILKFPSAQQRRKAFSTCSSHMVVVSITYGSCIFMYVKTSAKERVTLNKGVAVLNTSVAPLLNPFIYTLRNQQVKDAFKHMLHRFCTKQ
Outline: as §1

[9] = target: T9, UniProt Q8VG77
T9 sequence (whole entry): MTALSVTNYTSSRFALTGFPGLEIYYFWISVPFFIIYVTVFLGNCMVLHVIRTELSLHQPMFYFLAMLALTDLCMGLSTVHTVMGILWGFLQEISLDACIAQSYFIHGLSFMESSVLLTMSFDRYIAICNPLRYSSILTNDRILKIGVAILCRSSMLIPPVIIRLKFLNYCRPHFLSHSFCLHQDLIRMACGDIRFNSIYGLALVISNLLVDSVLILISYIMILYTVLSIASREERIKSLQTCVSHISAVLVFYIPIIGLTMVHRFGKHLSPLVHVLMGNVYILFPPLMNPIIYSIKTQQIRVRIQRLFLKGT
Outline: as §1

[10] = target: T10, UniProt Q8VG96
T10 sequence (whole entry): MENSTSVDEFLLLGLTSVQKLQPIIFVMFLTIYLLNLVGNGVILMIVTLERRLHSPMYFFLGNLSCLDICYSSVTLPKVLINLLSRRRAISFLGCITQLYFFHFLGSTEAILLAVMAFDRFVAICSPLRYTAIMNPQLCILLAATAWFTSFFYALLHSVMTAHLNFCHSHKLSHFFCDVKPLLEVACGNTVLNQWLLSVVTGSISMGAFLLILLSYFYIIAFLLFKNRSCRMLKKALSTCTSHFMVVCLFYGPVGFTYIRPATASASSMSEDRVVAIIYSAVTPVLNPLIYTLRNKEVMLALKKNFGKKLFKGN
Outline: as §1

[11] = target: T11, UniProt Q8VGB9
T11 sequence (whole entry): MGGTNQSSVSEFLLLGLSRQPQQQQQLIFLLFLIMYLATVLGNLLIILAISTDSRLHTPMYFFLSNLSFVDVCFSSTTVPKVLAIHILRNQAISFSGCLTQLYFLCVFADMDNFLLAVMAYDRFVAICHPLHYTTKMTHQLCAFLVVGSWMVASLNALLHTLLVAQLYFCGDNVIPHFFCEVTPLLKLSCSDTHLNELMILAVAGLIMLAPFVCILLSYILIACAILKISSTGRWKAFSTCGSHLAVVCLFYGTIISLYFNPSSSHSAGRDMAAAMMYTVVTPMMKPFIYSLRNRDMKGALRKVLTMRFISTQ
Outline: as §1

[12] = target: UniProt Q8VG28
UniProt Q8VG28, sequence (Q8VG28 as listed by the source): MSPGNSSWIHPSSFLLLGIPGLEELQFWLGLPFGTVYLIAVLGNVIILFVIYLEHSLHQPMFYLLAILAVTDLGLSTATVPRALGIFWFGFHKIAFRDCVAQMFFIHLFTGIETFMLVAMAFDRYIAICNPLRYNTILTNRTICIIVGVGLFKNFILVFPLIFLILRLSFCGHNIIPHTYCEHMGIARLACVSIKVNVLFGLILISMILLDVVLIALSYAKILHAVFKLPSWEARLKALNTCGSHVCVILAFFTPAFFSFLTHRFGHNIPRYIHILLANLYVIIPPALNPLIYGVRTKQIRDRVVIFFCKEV
Outline: as §1

[13] = target: UniProt Q8VG26
UniProt Q8VG26, sequence (Q8VG26 as listed by the source): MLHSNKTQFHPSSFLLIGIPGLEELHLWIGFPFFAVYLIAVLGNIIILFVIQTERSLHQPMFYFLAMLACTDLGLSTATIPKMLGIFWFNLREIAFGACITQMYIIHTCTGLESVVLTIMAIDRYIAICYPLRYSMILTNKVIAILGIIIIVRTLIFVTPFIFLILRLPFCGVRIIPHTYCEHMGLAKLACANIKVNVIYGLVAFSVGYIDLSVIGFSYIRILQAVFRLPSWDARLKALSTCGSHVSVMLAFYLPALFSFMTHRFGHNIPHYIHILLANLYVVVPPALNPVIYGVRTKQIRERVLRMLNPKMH
Outline: as §1

Measured: odorant receptor agonist call;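 also: active if original authors judged signal statistically different from baseline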

CCCCCCCCCCO
not listed: [12] | [13]
inactive: all other assays above

CCCCCC(=O)CC
not listed: [12] | [13]
inactive: all other assays above

C=C(C)C1CC=C(C)CC1 (stereo not given)
inactive: [1] | [3] | [5] | [7] | [8] | [11]

CSSCc1ccco1
active: [5]
inactive: [1] | [3] | [7] | [8] | [11]

CCCCCCCCCCCO
inactive: [1] | [3] | [5] | [7] | [8] | [11]

CCN(CC)CC
inactive: [1] | [3] | [5] | [7] | [8] | [11]

O=C([O-])CCCCCCC(=O)[O-].[H+].[H+]
inactive: [1] | [3] | [5] | [12] | [7] | [8] | [11]

C1CCOCC1
inactive: [1] | [3] | [5] | [7] | [8] | [11]

Cc1ccc2c(c1)OCC(=O)CO2
inactive: [1] | [3] | [5] | [7] | [8] | [11]

CCC(C)c1nccnc1OC (stereo not given)
inactive: [1] | [3] | [5] | [7] | [8] | [11]

OCCc1ccccc1
inactive: [1] | [3] | [5] | [7] | [8] | [11]

CCC(C)O (stereo not given)
inactive: [1] | [3] | [5] | [7] | [8] | [11]

CC(=O)OCc1ccc2c(c1)OCO2
inactive: [1] | [3] | [5] | [7] | [8] | [11]

C=CC(C)=CCC=C(C)CCC=C(C)C
inactive: [1] | [3] | [5] | [7] | [8] | [11]

CCCCCCC=CC=O
inactive: [1] | [3] | [5] | [7] | [8] | [11]

Cc1ccc(OC(=O)C(C)C)cc1
inactive: [1] | [3] | [5] | [7] | [8] | [11]

CCCCCCCCOC=O
inactive: [1] | [3] | [5] | [7] | [8] | [11]

CCCCC=O
not listed: [2] | [4] | [6] | [9] | [10]
inactive: all other assays above

O=C(O)CCCCCBr
inactive: [1] | [5] | [12] | [7] | [8] | [11]
active: [3]

OCCCCCCCCCO
inactive: [1] | [3] | [5] | [7] | [11]
active: [8]

COc1cnccn1
inactive: [1] | [3] | [5] | [7] | [8] | [11]

Cc1ccc(C(C)C)c(O)c1
inactive: [1] | [3] | [5] | [7] | [8] | [11]

CCc1occc(=O)c1O
inactive: [1] | [3] | [5] | [7] | [8] | [11]

CC(=O)OCCc1ccccc1
inactive: [1] | [3] | [5] | [7] | [8] | [11]

Cc1ccc(C(C)C)cc1
inactive: [1] | [3] | [5] | [7] | [8] | [11]

C1CCOC1
inactive: [1] | [3] | [5] | [7] | [8] | [11]

CCC=CCCCCC=O
active: [3]
inactive: [1] | [5] | [7] | [8] | [11]

CCCCCC(C=O)=Cc1ccccc1
inactive: [1] | [3] | [5] | [7] | [8] | [11]

CC(=O)C1(C)CC2=C(CCCC2(C)C)CC1C (stereo not given)
inactive: [1] | [3] | [5] | [7] | [8] | [11]

C=CC(=C)CCC=C(C)C
inactive: [1] | [3] | [5] | [7] | [8] | [11]

C=CC(=O)CCCCC
inactive: [1] | [3] | [5] | [7] | [8] | [11]

Cc1c(C)c(C)c(C=O)c(C)c1C
inactive: [1] | [3] | [5] | [7] | [8] | [11]

C=C(C)C1CCC(C)C(O)C1 (stereo not given)
inactive: [1] | [3] | [5] | [7] | [8] | [11]

CCCCCOC(=O)CCC
inactive: [1] | [3] | [5] | [7] | [8] | [11]

CC1CC=CCCCCCCCCCC(=O)C1 (stereo not given)
inactive: [1] | [3] | [5] | [7] | [8] | [11]

CC(C)CS
inactive: [1] | [3] | [5] | [7] | [8] | [11]
